Assay [1] addresses T1, Mu-type opioid receptor (Homo sapiens, UniProt P35372). Put plainly: Agonist activity at human MOR expressed in CHO cell membranes after 60 mins by [35S]GTP-gamma-S binding assay. The gist of the method:
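[35S]GTP-γ-S binding read-out of G-protein activation. Each compound assayed three times, with values given as mean ± standard error of the mean.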
On the technique in general: GTPγS resists hydrolysis and so accumulates on activated G proteins.

Assay [2] concerns the target T2, Kappa-type opioid receptor (Homo sapiens, UniProt P41145). Put plainly: Displacement of [3H]U69593 from human KOR expressed in CHO cell membranes after 60 mins.
The target in assay [3] is T3, Delta-type opioid receptor (Homo sapiens, UniProt P41143). The assay can be described thus: Displacement of [3H]DPDPE from human DOR expressed in CHO cell membranes after 60 mins. For orientation: In a radioligand displacement assay an active substance lowers the binding of a labelled ligand.
Assay [4] concerns the target T2, Kappa-type opioid receptor. Put plainly: Displacement of [3H]U69593 from human KOR expressed in CHO cell membranes at 1 uM after 60 mins. The gist of the method: (§1)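 Competitive radioligand inhibition binding. […] DOR used [3H]DPDPE on membranes of CHO cells expressing human DOR. KOR used [3H]U69593 on CHO cells expressing human KOR. […] Each compound was run three times, mean ± SEM.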

Assay [5] concerns the target T3, Delta-type opioid receptor. Put plainly: Displacement of [3H]DPDPE from human DOR expressed in CHO cell membranes at 1 uM after 60 mins. The method in brief: as §1
Assay [6] has as its target T1, Mu-type opioid receptor. Put plainly: Displacement of [3H]DAMGO from human MOR expressed in CHO cell membranes after 60 mins.
The target in assay [7] is T3, Delta-type opioid receptor. Put plainly: Agonist activity at human DOR expressed in CHO cell membranes after 60 mins by [35S]GTP-gamma-S binding assay. The method in brief:
(§2)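 Receptor activation by standard [35S]GTP-γ-S binding. Each compound was assayed three times and reported as mean ± SEM.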

The target of assay [8] is T1, Mu-type opioid receptor. The assay can be described thus: Displacement of [3H]DAMGO from human MOR expressed in CHO cell membranes at 1 uM after 60 mins.
In assay [9] the target is T2, Kappa-type opioid receptor. Put plainly: Agonist activity at human KOR expressed in CHO cell membranes after 60 mins by [35S]GTP-gamma-S binding assay. The method in brief:
as §2

Molecules are shown by their SMILES. Bounds are passed on as bounds.

T1 sequence (P35372 whole entry): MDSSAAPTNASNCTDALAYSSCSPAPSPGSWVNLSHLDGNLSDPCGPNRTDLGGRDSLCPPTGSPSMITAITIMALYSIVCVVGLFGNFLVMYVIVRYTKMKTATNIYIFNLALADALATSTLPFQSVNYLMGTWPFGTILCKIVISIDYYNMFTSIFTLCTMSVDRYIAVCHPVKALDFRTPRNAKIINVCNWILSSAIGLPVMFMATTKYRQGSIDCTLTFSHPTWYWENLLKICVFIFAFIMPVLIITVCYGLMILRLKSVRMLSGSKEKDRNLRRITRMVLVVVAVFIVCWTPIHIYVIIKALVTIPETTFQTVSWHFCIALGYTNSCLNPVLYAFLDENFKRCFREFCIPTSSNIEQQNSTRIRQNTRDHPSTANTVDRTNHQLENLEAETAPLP
T2 sequence (P41145 whole entry): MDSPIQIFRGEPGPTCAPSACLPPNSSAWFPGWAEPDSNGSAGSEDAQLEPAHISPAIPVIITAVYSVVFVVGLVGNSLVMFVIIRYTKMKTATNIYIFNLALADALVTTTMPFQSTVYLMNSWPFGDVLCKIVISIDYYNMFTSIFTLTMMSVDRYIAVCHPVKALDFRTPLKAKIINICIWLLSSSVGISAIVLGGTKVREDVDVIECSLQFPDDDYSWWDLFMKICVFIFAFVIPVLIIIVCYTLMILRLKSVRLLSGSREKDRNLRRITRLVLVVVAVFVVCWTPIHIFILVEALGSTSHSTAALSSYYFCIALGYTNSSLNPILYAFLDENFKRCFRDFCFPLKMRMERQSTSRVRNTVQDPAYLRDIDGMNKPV
T3 sequence (P41143 whole entry): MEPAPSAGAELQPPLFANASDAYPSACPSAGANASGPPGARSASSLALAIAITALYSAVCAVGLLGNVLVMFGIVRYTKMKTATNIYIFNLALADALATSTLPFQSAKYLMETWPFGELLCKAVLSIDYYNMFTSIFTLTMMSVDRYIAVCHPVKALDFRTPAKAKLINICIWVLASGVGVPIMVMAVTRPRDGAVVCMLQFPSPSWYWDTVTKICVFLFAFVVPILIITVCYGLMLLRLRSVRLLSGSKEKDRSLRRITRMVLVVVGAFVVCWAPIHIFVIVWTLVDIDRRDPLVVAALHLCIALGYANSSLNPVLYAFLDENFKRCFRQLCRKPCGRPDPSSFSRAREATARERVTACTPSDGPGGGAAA

In general, Emax refers to the size of the effect at its maximum, as opposed to the concentration needed. As usually defined, the Ki is a dissociation constant, usually derived from enzyme kinetics or from competition with a known ligand. `CN(C)C[C@H]1CCCC[C@]1(O)c1cccc(O)c1` (racemic) [O-DESMETHYL TRAMADOL] showed an Emax in [1] of 220%. In addition, the Ki in [2] and in assay [3] was above 10 µM in each case.
A word on the inhibition: it is the percentage by which the read-out fell short of the control. The low end stands for little suppression, the high end for strong suppression. Consider `COc1cccc([C@@]2(O)c3ccc(-c4ccccc4C)cc3CC[C@@H]2CN(C)C)c1`, for which the results for the inhibition in assay [4] and in assay [5] were 16.2% and 13%, respectively. In addition, the Ki in assay [6] is above 10 µM.
Turning to `COc1ccccc1-c1ccc2c(c1)CCC(CN(C)C)C2(O)c1cccc(O)c1` (single isomer, unassigned; (+)), the Ki in assay [2] (cho), in assay [3] and in assay [6] (cho) was above 10 µM throughout.
As for `COc1cccc(-c2ccc3c(c2)CC[C@H](CN(C)C)[C@@]3(O)c2cccc(OC)c2)c1`, the Ki in assay [2], in assay [3] and in [6] was above 10 µM each time.
As to `COc1cccc([C@@]2(O)c3ccc(-c4ccc(C(F)(F)F)cc4)cc3CC[C@@H]2CN(C)C)c1`, the Ki in assay [2], in [3] and in assay [6] was above 10 µM throughout.
Usually EC50 stands for the concentration giving half of the maximal effect. Lower therefore signals an effect from little substance. Turning to `COc1ccccc1-c1ccc2c(c1)CC[C@H](CN(C)C)[C@@]2(O)c1cccc(O)c1`, the Ki in [3] was found to be 0.0047 µM. In [7], this compound gave an EC50 of 0.0093 µM and an Emax of 230%. The inhibition in assay [4] was 17.7%. The Ki in assay [6] is above 10 µM.
With `CN(C)C[C@H]1CCc2cc(-c3ccccc3C(F)(F)F)ccc2[C@]1(O)c1cccc(O)c1`, the values for the Ki in assay [2], in [3] and in [6] were above 10 µM, 0.065 µM and above 10 µM, respectively. The same compound returned an EC50 in assay [7] of 0.9 µM. Besides, the Emax in [7] was found to be 217%.
Consider `Cc1ccccc1-c1ccc2c(c1)CC[C@H](CN(C)C)[C@@]2(O)c1cccc(O)c1`, for which the Ki is above 10 µM in assay [2], 0.14 µM in assay [3] and above 10 µM in assay [6]. The compound further returned an EC50 in [7] of 0.49 µM. The compound also yielded an Emax in [7] of 199%.
On to `COc1cccc(-c2ccc3c(c2)CC[C@H](CN(C)C)[C@@]3(O)c2cccc(O)c2)c1`, for which the inhibition came to 15% in [4] and 43% in assay [5]. In assay [6], this compound had a Ki above 10 µM.
As to `COc1cccc([C@@]2(O)CCCC[C@@H]2CN(C)C)c1` (racemic) [(R,R)-TRAMADOL], the inhibitory constant (Ki) in assay [2] and in assay [3] was above 10 µM in each case. The same compound gave an inhibition in assay [8] of 9.6%.
Consider `CN(C)C[C@H]1CCc2cc(-c3ccc(Cl)cc3)ccc2[C@]1(O)c1cccc(O)c1`, for which the inhibition in assay [4] was 8.9%; in [5], 17%. Moreover, in assay [6], the Ki is above 10 µM.
`CN(C)C[C@H]1CCc2cc(-c3ccccc3)ccc2[C@]1(O)c1cccc(O)c1` gave a Ki in assay [2] of 0.14 µM. For the same compound, the response in assay [9] was half-maximal at 0.58 µM (EC50). Also, the Emax in [9] was determined as 187%. Further, the inhibition was 20% in assay [8] and 22% in assay [5].
On to `COc1cccc([C@@]2(O)c3ccc(-c4ccc(Cl)c(Cl)c4)cc3CC[C@@H]2CN(C)C)c1`, for which the Ki in [2], in assay [3] and in assay [6] was above 10 µM each time.
Regarding `COc1ccccc1-c1ccc2c(c1)CCC(CN(C)C)C2(O)c1cccc(O)c1` (single isomer, unassigned; (-)) [listing 1 of 2 here], the Ki in assay [2] was above 10 µM; in assay [3], 0.0027 µM; in [6], above 10 µM. This compound returned an EC50 in assay [7] of 0.0026 µM.
For `CN(C)C[C@H]1CCc2cc(-c3ccccc3OC(F)(F)F)ccc2[C@]1(O)c1cccc(O)c1`, the Ki in [2] was above 10 µM; in [3] it was 0.26 µM; in [6] it was above 10 µM. Also, in assay [7], the response was half-maximal at 1 µM (EC50). Further, the Emax in assay [7] amounted to 215%.
With `CN(C)C[C@H]1CCc2cc(-c3ccccc3Cl)ccc2[C@]1(O)c1cccc(O)c1`, the Ki in [2] was above 10 µM; in assay [3], 0.16 µM; in [6], above 10 µM. The compound also displayed an EC50 in [7] of 0.95 µM. Further, the Emax in [7] worked out at 216%.
For `COc1ccc(-c2ccc3c(c2)CC[C@H](CN(C)C)[C@@]3(O)c2cccc(O)c2)cc1`, the Ki in [2] and in assay [6] was above 10 µM each time. Further, the inhibition in assay [5] stood at 32%.
With `COc1cccc([C@@]2(O)c3ccc(-c4ccc(Cl)cc4)cc3CC[C@@H]2CN(C)C)c1`, the Ki in assay [2], in [3] and in [6] was above 10 µM each time.
Take `COc1cccc([C@@]2(O)c3ccc(-c4ccccc4)cc3CC[C@@H]2CN(C)C)c1`: the Ki in assay [3] and in assay [6] was above 10 µM each time. In addition, the inhibition in assay [4] came to 37%.
As to `CN(C)C[C@H]1CCc2cc(-c3ccc(Cl)c(Cl)c3)ccc2[C@]1(O)c1cccc(O)c1`, the Ki in assay [2], in assay [3] and in assay [6] was above 10 µM in each case.
`COc1ccccc1-c1ccc2c(c1)CCC(CN(C)C)C2(O)c1cccc(O)c1` (single isomer, unassigned; (-)) [listing 2 of 2 here] registered an Emax in assay [7] of 205%.
Turning to `COc1cccc([C@@]2(O)c3ccc(-c4ccccc4OC)cc3CC[C@@H]2CN(C)C)c1`, the Ki in assay [2] and in assay [6] was above 10 µM each time. In assay [5], this compound displayed an inhibition of 37.9%.
For the compound `COc1ccc(-c2ccc3c(c2)CC[C@H](CN(C)C)[C@@]3(O)c2cccc(OC)c2)cc1`, the Ki in [2], in assay [3] and in assay [6] was above 10 µM each time.
As to `CN(C)C[C@H]1CCc2cc(-c3ccc(C(F)(F)F)cc3)ccc2[C@]1(O)c1cccc(O)c1`, the Ki in assay [2], in [3] and in assay [6] was above 10 µM each time.
On to `CN(C)C[C@H]1CCc2cc(-c3ccccc3F)ccc2[C@]1(O)c1cccc(O)c1`, for which the Ki in [2] is above 10 µM; in [3], 0.72 µM; in assay [6] it was above 10 µM. The compound further registered an EC50 in [7] of 1.6 µM. For the same compound, in assay [7], the Emax was determined as 172%.

The record behind these values is ChEMBL document CHEMBL3808393, “Discovery of Potent and Selective Agonists of δ Opioid Receptor by Revisiting the "Message-Address" Concept” (ACS Med Chem Lett, 2016).
